Measurements as given in ChEMBL document CHEMBL1138787, “Synthesis and evaluation of nitrofuranylamides as novel antituberculosis agents” (J Med Chem, 2004).

Columns and labels:
[1] = tested on: Mycobacterium tuberculosis; test: Viable Mycobacterium tuberculosis in spleen of infected Mice after an 8-day drug treatment; Dose is 300 mg/kg; type: functional
In short: (§1)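 C57BL/6 interferon-γ gene-depleted (GKO) mice infected by low-dose aerosol. Eight daily treatments started 18 days postinfection. At day 28, lung and spleen homogenates serially diluted onto Middlebrook 7H11 agar and incubated 4 weeks at 37 °C. CFU log-transformed and reported ±SEM; one-way Dunnett multiple-comparison ANOVA, significance at 95% confidence.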

[2] = tested on: Mycobacterium tuberculosis; test: Viable Mycobacterium tuberculosis in lungs of infected Mice after an 8-day drug treatment; Dose is 300 mg/kg; type: functional, Lung; in short: as §1
[3] = biological target: UDP-galactopyranose mutase (Mycobacterium tuberculosis, UniProt P9WIQ1); test: Inhibition of Mycobacterium tuberculosis UDP-galactose mutase expressed in Escherichia coli UDP-6 [3H]- Galf; set-up: species or system H37Rv
In short: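 Reverse-direction radiometric Glf assay on crude soluble enzyme extract, preactivated 30 min at 37 °C in 25 mM MOPS with NADH and FAD. Each 25 µL well held MOPS pH 7.2, MgCl2, NADH, FAD, 2.3 µg protein, 20 pmol UDP-6-[3H]Galf and 1 µL DMSO. Inhibitors at 100-6.3 µM; reaction 5-20 min. Conversion read by HPLC or periodate filter-plate counting; IC50 calculated.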

[4] = tested on: Vero; test: Selectivity is the ratio of cytotoxicity compared to TBMIC; type: functional
In short: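 Ratio of VERO cell toxicity IC50 to M. tuberculosis H37Ra MIC. VERO monolayers were exposed to 3-fold compound dilutions for 72 h, and viability was read by tetrazolium reduction at 490 nm, with untreated and SDS-lysed cells as 0% and 100%. MIC was by microbroth dilution in 7H9 (OD650 0.01 inoculum), 37 °C for 8 days, with visual 90% growth inhibition.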

[5] = tested on: Mycobacterium tuberculosis; test: Activity against Mycobacterium tuberculosis H37Ra; type: functional
In short: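 Microbroth dilution in microtiter plates. H37Ra grown in Middlebrook 7H9 to OD650 0.4-0.6, then diluted to OD650 0.01. 100 µL of cells added to serial compound dilutions and incubated 37 °C for 8 days, growth read visually. MIC90 taken as wells with >90% growth inhibition; isoniazid positive control on every plate.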

[6] = The protein binding is expressed as percent bound as determined by VolSurf; type: ADME; conditions: read-out: Protein binding (converted)
[7] = tested on: Mycobacterium tuberculosis; test: Viable Mycobacterium tuberculosis in spleen of infected Mice after an 8-day drug treatment; Dose is 150 mg/kg; type: functional; in short: as §1
[8] = tested on: Mycobacterium tuberculosis; test: Viable Mycobacterium tuberculosis in lungs of infected Mice after an 8-day drug treatment; Dose is 150 mg/kg; type: functional, Lung; in short: as §1

UDP-galactopyranose mutase, sequence (P9WIQ1 whole entry): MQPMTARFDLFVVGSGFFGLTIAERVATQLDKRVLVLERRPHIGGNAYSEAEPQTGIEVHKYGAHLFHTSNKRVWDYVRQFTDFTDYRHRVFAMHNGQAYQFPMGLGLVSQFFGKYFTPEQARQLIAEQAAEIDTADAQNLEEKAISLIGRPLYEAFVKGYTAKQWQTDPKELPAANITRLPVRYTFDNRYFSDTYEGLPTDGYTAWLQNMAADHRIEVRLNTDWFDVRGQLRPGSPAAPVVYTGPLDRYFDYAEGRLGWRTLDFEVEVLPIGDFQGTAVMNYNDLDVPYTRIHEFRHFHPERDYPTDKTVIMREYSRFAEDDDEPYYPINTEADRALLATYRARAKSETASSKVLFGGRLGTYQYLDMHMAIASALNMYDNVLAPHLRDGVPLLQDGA

Row | Structure (SMILES) | Activity [1] | Activity [2] | IC50 [3] | Selectivity index [4] | TBMIC [5] | fraction unbound [6] | Activity [7] | Activity [8]
1 | O=C(Nc1cccc(Cl)c1)c1ccc([N+](=O)[O-])o1 | 7.3 log CFU | 8.3 log CFU | 56.3 µM | 8.6 | 0.8 µg/mL | – | – | –
2 | CN(C(=O)c1ccc([N+](=O)[O-])o1)c1ccccc1 | – | – | 260 µM | 7.6 | 3.12 µg/mL | 0.332 | – | –
3 | COc1ccc(CCNC(=O)c2ccc([N+](=O)[O-])o2)cc1OC | – | – | 165 µM | 68.6 | 0.4 µg/mL | 0.303 | – | –
4 | O=C(Nc1cc[nH]n1)c1ccc([N+](=O)[O-])o1 | – | – | 729 µM | 1.2 | 6.25 µg/mL | 0.513 | – | –
5 | O=C(NC1CCCCC1)c1ccc([N+](=O)[O-])o1 | – | – | 281 µM | 2.9 | 3.1 µg/mL | 0.352 | – | –
6 | O=C(NC1CCc2ccccc21)c1ccc([N+](=O)[O-])o1 (centres undefined) | – | – | 264 µM | 3.3 | 3.1 µg/mL | 0.23 | – | –
7 | COc1cccc(CNC(=O)c2ccc([N+](=O)[O-])o2)c1OC | – | – | 464 µM | – | 1.2 µg/mL | 0.356 | – | –
8 | COc1ccc(NC(=O)c2ccc([N+](=O)[O-])o2)cc1 | – | – | 160 µM | 53.6 | 0.4 µg/mL | 0.369 | – | –
9 | O=C(Nc1cccnc1)c1ccc([N+](=O)[O-])o1 | – | – | 206 µM | 2.1 | 6.25 µg/mL | 0.447 | – | –
10 | O=C(Nc1cccc(OCc2ccccc2)c1)c1ccc([N+](=O)[O-])o1 | – | – | 82.8 µM | – | 12.5 µg/mL | 0.13 | – | –
11 | O=C(NC12CC3CC(CC(C3)C1)C2)c1ccc([N+](=O)[O-])o1 | – | – | 169 µM | – | 3.1 µg/mL | – | – | –
12 | COc1cccc2sc(NC(=O)c3ccc([N+](=O)[O-])o3)nc12 | – | – | 210 µM | – | 1.6 µg/mL | 0.257 | – | –
13 | COc1cccc(NC(=O)c2ccc(S(=O)(=O)c3ccccc3)o2)c1 | – | – | 64.4 µM | 4.1 | 6.25 µg/mL | 0.485 | – | –
14 | O=C(Nc1ccccn1)c1ccc([N+](=O)[O-])o1 | – | – | 227 µM | 3.5 | 3.12 µg/mL | 0.438 | – | –
15 | O=C(NCc1ccccn1)c1ccc([N+](=O)[O-])o1 | – | – | 481 µM | – | 0.8 µg/mL | 0.427 | – | –
16 | O=C(NCc1ccccc1Cl)c1ccc([N+](=O)[O-])o1 | – | – | 53.4 µM | 7.3 | 1.6 µg/mL | 0.313 | – | –
17 | COc1ccc(CCNC(=O)c2ccc([N+](=O)[O-])o2)cc1 | – | – | 58.6 µM | 25.6 | 0.8 µg/mL | 0.288 | – | –
18 | COc1cccc(NC(=O)c2ccc([S+]([O-])c3ccccc3)o2)c1 (centres undefined) | – | – | – | 10.4 | 6.25 µg/mL | 0.39 | – | –
19 | COc1ccc(CNC(=O)c2ccc([N+](=O)[O-])o2)cc1OC | 6 log CFU | 6.5 log CFU | 75.1 µM | 90.9 | 0.2 µg/mL | 0.363 | – | –
20 | O=C(NCc1ccco1)c1ccc([N+](=O)[O-])o1 | – | – | 246 µM | 0.7 | 6.25 µg/mL | 0.38 | – | –

Row | Structure (SMILES) | Activity [1] | Activity [2] | IC50 [3] | Selectivity index [4] | TBMIC [5] | fraction unbound [6] | Activity [7] | Activity [8]
21 | COc1ccc(N(C)C(=O)c2ccc([N+](=O)[O-])o2)cc1 | – | – | 500 µM | 4 | 6.25 µg/mL | 0.395 | – | –
22 | O=C(Nc1cccc(F)c1)c1ccc([N+](=O)[O-])o1 | 7 log CFU | 8.4 log CFU | 112 µM | 11.6 | 0.8 µg/mL | 0.334 | – | –
23 | COc1cc(CNC(=O)c2ccc([N+](=O)[O-])o2)cc(OC)c1OC | – | – | 184 µM | 29.5 | 0.8 µg/mL | 0.344 | – | –
24 | COc1ccc(CNC(=O)c2ccc([N+](=O)[O-])o2)cc1 | – | – | 416 µM | 163.6 | 0.1 µg/mL | 0.347 | – | –
25 | O=C(Nc1cccc(Br)c1)c1ccc([N+](=O)[O-])o1 | – | – | 35.4 µM | 9.6 | 0.6 µg/mL | 0.311 | – | –
26 | N#Cc1ccc(NC(=O)c2ccc([N+](=O)[O-])o2)cc1 | – | – | 393 µM | 4.4 | 0.8 µg/mL | 0.249 | – | –
27 | C[C@H](NC(=O)c1ccc([N+](=O)[O-])o1)c1ccccc1 | – | – | 146 µM | 16 | 1.6 µg/mL | 0.259 | – | –
28 | O=C(Nc1ccccc1)c1ccc([N+](=O)[O-])o1 | – | – | 94.7 µM | 2.7 | 0.8 µg/mL | 0.325 | – | –
29 | O=C(Nc1ccncc1)c1ccc([N+](=O)[O-])o1 | – | – | 184 µM | 2.2 | 3.12 µg/mL | 0.446 | – | –
30 | C[C@@H](NC(=O)c1ccc([N+](=O)[O-])o1)c1ccccc1 | – | – | 150 µM | 7.6 | 3.1 µg/mL | 0.289 | – | –
31 | O=C(c1ccc([N+](=O)[O-])o1)N1CCc2ccccc21 | – | – | – | 9.9 | 0.8 µg/mL | 0.25 | – | –
32 | COc1ccc(CNC(=O)c2ccc([N+](=O)[O-])o2)c(OC)c1 | – | – | 111 µM | 13.5 | 0.4 µg/mL | 0.409 | – | –
33 | O=C(Nc1cnccn1)c1ccc([N+](=O)[O-])o1 | – | – | 692 µM | – | 6.25 µg/mL | 0.528 | – | –
34 | O=C(Nc1cccc(O)c1)c1ccc([N+](=O)[O-])o1 | – | – | 314 µM | 7.8 | 1.6 µg/mL | 0.391 | – | –
35 | O=C(NC1CCCc2ccccc21)c1ccc([N+](=O)[O-])o1 (centres undefined) | – | – | 112 µM | – | – | – | – | –
36 | COc1cc(NC(=O)c2ccc([N+](=O)[O-])o2)ncn1 | – | – | – | – | 1.6 µg/mL | 0.469 | – | –
37 | COc1ccccc1CNC(=O)c1ccc([N+](=O)[O-])o1 | – | – | 358 µM | – | 1.6 µg/mL | 0.335 | – | –
38 | O=C(NCCc1ccccc1)c1ccc([N+](=O)[O-])o1 | – | – | 315 µM | 15.7 | 1.6 µg/mL | 0.246 | – | –
39 | Cc1ncc([N+](=O)[O-])n1CCO [METRONIDAZOLE] | – | – | – | – | – | – | 6.9 log CFU | 8.5 log CFU
